In ChEMBL document CHEMBL5030505, “Assessment of NR4A Ligands That Directly Bind and Modulate the Orphan Nuclear Receptor Nurr1” (J Med Chem, 2020):
Active and inactive are the calls of the source. No cut-off for these calls is given here.

What was measured:
Type in all cases: cell-based
[1] = tested on: PC-12; test: Modulation of Gal4-fused VP16 expressed in PC12 cells co-transfected with UAS repoter gene assessed as decrease in luciferase activity at 0.244 to 15.63 uM incubated for 18 hrs by luciferase reporter gene assay; conditions: Human alphaherpesvirus 2, filed as modulator, dose 0.244-15.63 µM
How it was run: (§1)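 Cells in 10-cm dishes were transfected with Gal4-VP16 expression plasmid (2 μg) plus 5xUAS-luciferase reporter (2 μg) for 18 h. They were replated at 10,000 cells/well for 4 h, then given ligand or vehicle (water, ethanol or DMSO) in quadruplicate for 18 h. Luciferase was read with Britelite Plus. Fold change is versus vehicle-treated cells, with one-way ANOVA versus vehicle.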

[2] = tested on: HEK293T; test: Modulation of Gal4-fused VP16 expressed in HEK293T cells co-transfected with UAS repoter gene assessed as decrease in luciferase activity at 0.244 to 15.63 uM incubated for 18 hrs by luciferase reporter gene assay; conditions: Human alphaherpesvirus 2, filed as modulator, dose 0.244-15.63 µM; how it was run: as §1
[3] = tested on: PC-12; test: Cytotoxicity against rat PC-12 cells assessed as reduction in cell viability at 0.244 to 15.63 microM incubated for 18 hrs by Cell titer-glo assay; conditions: pc-12, 18 h, dose 0.244-15.63 µM
How it was run: (§2)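 Cells seeded at 1.5 million per 10-cm dish. Next day they were replated at 10,000 cells/well and rested 4 h. Ligand or vehicle (water, ethanol or DMSO, by ligand) was added in dose-response format in quadruplicate. After 18 h, viability was read by CellTiter-Glo luminescence. Data are mean ± s.e.m., generally representative of 2 independent experiments. One-way ANOVA versus vehicle.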

[4] = biological target: Nuclear receptor subfamily 4 group A member 2 (Homo sapiens) (UniProt P43354); test: Modulation of full length human Nurr1 expressed in PC12 cells co-transfected with luciferase reporter plasmid harboring NBRE response element at 0.244 to 15.63 uM incubated for 18 by luciferase reporter gene assay; conditions: PC-12, dose 0.244-15.63 µM, time 18.0 hrs
How it was run: (§3)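 Here PC12 cells (FK-12 medium, 15% horse serum, 2.5% FBS, 37°C, 5% CO2) received full-length Nurr1 (2 μg) without RXRα, plus 3xNBRE- or 3xNurRE-luciferase reporter (6 μg), for 18 h. Cells were replated at 10,000/well for 4 h, then treated with ligand or vehicle in quadruplicate for 18 h. Luciferase luminescence was normalized to vehicle-treated cells. Results are mean ± s.e.m. (n=4) from 2 independent experiments, with one-way ANOVA against vehicle.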

[5] = biological target: Nuclear receptor subfamily 4 group A member 2 (Homo sapiens) (UniProt P43354); test: Modulation of full length human Nurr1 expressed in PC12 cells co-transfected with luciferase reporter plasmid harboring NurRE response element at 0.244 to 15.63 uM incubated for 18 by luciferase reporter gene assay; conditions: PC-12, dose 0.244-15.63 µM; how it was run: as §3
[6] = biological target: Nuclear receptor subfamily 4 group A member 2 (Homo sapiens) (UniProt P43354); test: Modulation of full length human Nurr1 expressed in SKNBE(2) cells co-transfected with RXRalpha and luciferase reporter plasmid harboring NBRE response element at 0.244 to 15.63 uM incubated for 18 by luciferase reporter gene assay; conditions: SKNBE2, dose 0.244-15.63 µM
How it was run: (§4)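 SK-N-BE(2)-C cells were kept in 1:1 EMEM/F12 with 10% FBS at 37°C and 5% CO2. They were cotransfected with full-length Nurr1 (1 μg), full-length RXRα (1 μg) and 3xNBRE- or 3xNurRE-luc reporter (6 μg) for 18 h, replated at 10,000 cells/well for 4 h, and then treated with ligand or vehicle in quadruplicate for 18 h. The readout was luciferase luminescence as fold over vehicle, reported as mean ± s.e.m. (n=4) from 2 independent experiments, one-way ANOVA.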

[7] = tested on: SK-N-BE(2); test: Cytotoxicity against human SKNBE2 cells assessed as reduction in cell viability at 0.244 to 15.63 uM incubated for 18 hrs by Cell titer-glo assay; conditions: dose 0.244-15.63 µM; how it was run: as §2
[8] = tested on: HEK-293T; test: Cytotoxicity against human HEK293T cells assessed as reduction in cell viability at 0.244 to 15.63 microM incubated for 18 hrs by Cell titer-glo assay; conditions: dose 0.244-15.63 µM; how it was run: as §2
[9] = biological target: Nuclear receptor subfamily 4 group A member 2 (Homo sapiens) (UniProt P43354); test: Modulation of full length human Nurr1 expressed in HEK293T cells co-transfected with RXRalpha and luciferase reporter plasmid harboring NBRE response element at 0.244 to 15.63 uM incubated for 18 by luciferase reporter gene assay; conditions: dose 0.244-15.63 µM, time 18.0 hrs
How it was run: (§5)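 Full-length Nurr1 plasmid, alone (2 μg) or 1 μg plus full-length RXRα (1 μg), cotransfected with 3xNBRE- or 3xNurRE-luciferase reporter (6 μg) using Lipofectamine 2000, 18 h. Cells replated at 10,000/well for 4 h. Four ligand concentrations, or vehicle (water, ethanol or DMSO), added in quadruplicate for 18 h. Luciferase read. Fold change vs vehicle, mean ± s.e.m., one-way ANOVA vs vehicle.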

[10] = tested on: SKNBE2; test: Modulation of Gal4-fused VP16 expressed in SKNBE(2) cells co-transfected with UAS repoter gene assessed as decrease in luciferase activity at 0.244 to 15.63 uM incubated for 18 hrs by luciferase reporter gene assay; conditions: Human alphaherpesvirus 2, filed as modulator, dose 0.244-15.63 µM; how it was run: as §1
[11] = biological target: Nuclear receptor subfamily 4 group A member 2 (Homo sapiens) (UniProt P43354); test: Modulation of full length human Nurr1 expressed in HEK293T cells co-transfected with RXRalpha and luciferase reporter plasmid harboring NurRE response element at 0.244 to 15.63 uM incubated for 18 by luciferase reporter gene assay; conditions: dose 0.244-15.63 µM, time 18.0 hrs; how it was run: as §5
[12] = biological target: Nuclear receptor subfamily 4 group A member 2 (Homo sapiens) (UniProt P43354); test: Modulation of full length human Nurr1 expressed in SKNBE(2) cells co-transfected with RXRalpha and luciferase reporter plasmid harboring NurRE response element at 0.244 to 15.63 uM incubated for 18 by luciferase reporter gene assay; conditions: SKNBE2, dose 0.244-15.63 µM, time 18.0 hrs; how it was run: as §4
[13] = biological target: Nuclear receptor subfamily 4 group A member 2 (Homo sapiens) (UniProt P43354); test: Modulation of full length human Nurr1 expressed in HEK293T cells co-transfected with luciferase reporter plasmid harboring NurRE response element at 0.244 to 15.63 uM incubated for 18 by luciferase reporter gene assay; conditions: dose 0.244-15.63 µM, time 18.0 hrs; how it was run: as §5
[14] = biological target: Nuclear receptor subfamily 4 group A member 2 (Homo sapiens) (UniProt P43354); test: Modulation of full length human Nurr1 expressed in SKNBE(2) cells co-transfected with luciferase reporter plasmid harboring NurRE response element at 0.244 to 15.63 uM incubated for 18 by luciferase reporter gene assay; conditions: SKNBE2, dose 0.244-15.63 µM, time 18.0 hrs
[15] = biological target: Nuclear receptor subfamily 4 group A member 2 (Homo sapiens) (UniProt P43354); test: Modulation of full length human Nurr1 expressed in HEK293T cells co-transfected with luciferase reporter plasmid harboring NBRE response element at 0.244 to 15.63 uM incubated for 18 by luciferase reporter gene assay; conditions: dose 0.244-15.63 µM, time 18.0 hrs; how it was run: as §5
[16] = biological target: Nuclear receptor subfamily 4 group A member 2 (Homo sapiens) (UniProt P43354); test: Modulation of full length human Nurr1 expressed in PC12 cells co-transfected with RXRalpha and luciferase reporter plasmid harboring NBRE response element at 0.244 to 15.63 uM incubated for 18 by luciferase reporter gene assay; conditions: PC-12, dose 0.244-15.63 µM, time 18.0 hrs
How it was run: (§6)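 PC12 cells were grown at 37°C and 5% CO2 in […] medium with 15% horse serum and 2.5% FBS. They were transfected with full-length Nurr1 (1 μg) plus full-length RXRα (1 μg) and 3xNBRE- or 3xNurRE-luciferase reporter (6 μg) for 18 h, then replated at 10,000 cells/well for 4 h. Ligand or vehicle (water, ethanol or DMSO) was added in quadruplicate for 18 h. Luminescence was read as fold change over vehicle. Results are mean ± s.e.m., n=4, from 2 independent experiments, analysed by one-way ANOVA against vehicle.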

[17] = biological target: Nuclear receptor subfamily 4 group A member 2 (Homo sapiens) (UniProt P43354); test: Modulation of full length human Nurr1 expressed in SKNBE(2) cells co-transfected with luciferase reporter plasmid harboring NBRE response element at 0.244 to 15.63 uM incubated for 18 by luciferase reporter gene assay; conditions: SKNBE2, dose 0.244-15.63 µM
[18] = biological target: Nuclear receptor subfamily 4 group A member 2 (Homo sapiens) (UniProt P43354); test: Modulation of full length human Nurr1 expressed in PC12 cells co-transfected with RXRalpha and luciferase reporter plasmid harboring NurRE response element at 0.244 to 15.63 uM incubated for 18 by luciferase reporter gene assay; conditions: PC-12, dose 0.244-15.63 µM, time 18.0 hrs; how it was run: as §6

Nuclear receptor subfamily 4 group A member 2 (Homo sapiens), sequence (P43354 whole entry): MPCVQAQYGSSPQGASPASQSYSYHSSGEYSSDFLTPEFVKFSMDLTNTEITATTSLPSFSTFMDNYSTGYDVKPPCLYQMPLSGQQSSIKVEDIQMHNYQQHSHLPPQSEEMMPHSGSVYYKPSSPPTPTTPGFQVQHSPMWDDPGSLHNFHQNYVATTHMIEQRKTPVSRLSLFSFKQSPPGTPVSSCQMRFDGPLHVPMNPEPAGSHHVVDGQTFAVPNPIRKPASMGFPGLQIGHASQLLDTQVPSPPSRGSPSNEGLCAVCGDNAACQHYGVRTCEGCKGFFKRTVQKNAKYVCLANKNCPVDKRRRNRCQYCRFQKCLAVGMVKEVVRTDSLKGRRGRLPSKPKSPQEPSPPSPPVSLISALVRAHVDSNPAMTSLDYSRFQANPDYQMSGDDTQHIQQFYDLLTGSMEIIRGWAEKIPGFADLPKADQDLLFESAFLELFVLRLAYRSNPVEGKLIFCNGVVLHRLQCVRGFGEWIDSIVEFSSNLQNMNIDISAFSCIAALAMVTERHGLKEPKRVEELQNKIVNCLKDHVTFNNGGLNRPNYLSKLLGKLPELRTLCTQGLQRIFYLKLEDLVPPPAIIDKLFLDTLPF

CCCCCCCC(=O)c1cc(OC)c(OC)c(OC)c1CC(=O)OCC
Activity [1]: Active | Activity [2]: Active | Activity [3]: Toxic | Activity [4]: inactive | Activity [5]: inactive | Activity [6]: inactive | Activity [7]: Toxic | Activity [8]: Toxic | Activity [9]: inactive | Activity [10]: Active | Activity [11]: inactive | Activity [12]: inactive | Activity [13]: inactive | Activity [14]: inactive | Activity [15]: inactive | Activity [16]: inactive | Activity [17]: inactive | Activity [18]: inactive
